Screening results from PubChem BioAssay.
The list is not random: actives were taken first. Their share in the collection is about 2%.
Runt-CBFb FRET: Runt domain-CBFb interaction inhibition. Q01196+Q13951. Cerulean-Runt/Venus-CBFb FRET ratio 530/480, 1 h. inhibition, % at 20 µM. 220,000 tested, 0.46% active;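 active = inhibition over about 50% at 20 µM in the single-dose screen, limit read from the data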;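 also: 0% = DMSO wells and 100% = excess unlabeled CBFb competitor control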
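test system = Cerulean-tagged RUNX1 Runt domain (FRET donor) fusion protein | reagent = Venus-CBFb binding partner, 100 nM | incubation = protein complex preformed 1 h, compound exposure 1 h, room temperature, dark | detection = FRET fluorescence | read-out basis = loss of energy transfer signal | controls = 5 µM unlabeled CBFb as full-inhibition high control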
RanGTP-Impb inh: inhibitors of RanGTP-importin-beta interaction, primary screen, biochemical, FRET, CFP-Ran, YFP-importin-beta, homogeneous; inhibition, % (test concentration not listed); AID 2216; cell-free CFP-Ran/YFP-importin-beta FRET ratio; 300,000 tested, 1.1% active;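 active = more than half of the replicate wells show a fall in the fluorescence ratio signal beyond about 16%, limit read from the data, passing the limit was not always enough; inconclusive = exactly half of the replicate wells pass the set limit; inactive = fewer than half of replicates pass the limit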;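 also: 0% = DMSO wells and 100% = Ran loaded with GDP instead of GTP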
PKD1 kinase inh: PKD1 (human) kinase inhibition; Q15139; PKD1 kinase fluorescence polarization assay; inhibition, % (no concentration beside the values); 200,000 tested, 0.056% active; AID 797
EBV gp42 inh: inhibitors of Epstein-Barr virus glycoprotein 42; inhibition, % (tested at 21.74 µM); Fluorescence polarization binding assay, mP read-out; AID 1085; Q1HVG2; 220,000 tested, 0.42% active
Target sequence (Q1HVG2 whole entry, looked up): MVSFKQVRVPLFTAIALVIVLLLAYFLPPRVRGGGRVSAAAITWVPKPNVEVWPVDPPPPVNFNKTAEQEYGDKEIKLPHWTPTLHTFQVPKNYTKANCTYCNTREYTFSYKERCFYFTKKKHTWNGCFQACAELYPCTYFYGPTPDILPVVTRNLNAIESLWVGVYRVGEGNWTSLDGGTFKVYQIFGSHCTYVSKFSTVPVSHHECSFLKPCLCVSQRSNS
MEX-5 binding: C. elegans MEX-5 TCR-2 RNA binding activity. AID 1832. activity score (negative = inhibition of binding), % at 10 µM. Q9XUB2. 300,000 tested, 0.38% active. MEX-5/FITC-TCR2 RNA binding, fluorescence polarization; hits give low values;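 active = inhibition past about -25% in most replicates, and total fluorescence under double the plate's negative control median, limit read from the data; inconclusive = replicates evenly split on the limit, or fluorescence at least double controls; inactive = too little inhibition in most replicates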;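 also: 0% = DMSO and -100% = 5 µM competing unlabeled TCR2 RNA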
Target sequence (Q9XUB2 whole entry, looked up): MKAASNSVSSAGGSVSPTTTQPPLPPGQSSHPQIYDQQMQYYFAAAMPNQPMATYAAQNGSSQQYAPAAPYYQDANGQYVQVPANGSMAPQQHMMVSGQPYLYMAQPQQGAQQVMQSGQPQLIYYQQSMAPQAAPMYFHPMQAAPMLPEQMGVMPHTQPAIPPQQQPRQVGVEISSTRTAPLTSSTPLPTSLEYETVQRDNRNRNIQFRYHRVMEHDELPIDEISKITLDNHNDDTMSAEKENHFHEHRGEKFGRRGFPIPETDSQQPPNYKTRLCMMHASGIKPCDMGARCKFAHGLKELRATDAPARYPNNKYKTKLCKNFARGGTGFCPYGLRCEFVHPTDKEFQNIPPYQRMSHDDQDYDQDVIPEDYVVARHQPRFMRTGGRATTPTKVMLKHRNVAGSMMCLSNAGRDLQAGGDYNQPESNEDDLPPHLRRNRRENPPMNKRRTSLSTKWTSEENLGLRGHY
Runt-SMMHC FRET: Runt domain-CBFb-SMMHC interaction inhibition. inhibition, % at 20 µM. Cerulean-Runt/Venus-CBFb-SMMHC FRET ratio 530/480, 1 h. Q01196+Q13951. AID 1434. 220,000 tested, 0.74% active;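 active = mean inhibition across duplicate retests at 20 µM reaching about 50%, limit read from the data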;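 also: 0% = DMSO wells and 100% = wells with excess untagged CBFb-SMMHC; inhibitors lower the FRET ratio by blocking Runt binding to CBFb-SMMHC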
YIC counter: counter-screen YIC FRET for RanGTP-importin-beta inhibitors; 1,000 tested, 40% active; shares compounds with RanGTP-Impb inh; AID 435026; Purified YIC probe, intramolecular FRET ratio YFP/CFP; IC50, µM;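 active = fitted half-maximal inhibitory concentration no more than tenfold above the top dose tested; inconclusive = flat fit with 30 to 70% activity, or poor fit; inactive = half-maximal concentration beyond tenfold above the top dose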
* hit, by the source's call; ? = inconclusive; nt = no result shown. Rule as the data show it, unless noted: active = inhibition above about 50%; inactive = the rest.

SMILES | Runt-CBFb FRET | RanGTP-Impb inh | PKD1 kinase inh | EBV gp42 inh | MEX-5 binding | Runt-SMMHC FRET | YIC counter
Cn1c(N/N=C/c2c[nH]c3ccccc23)nc2ccccc21 | 5.0 | 5.2 | 0.3 | -9.6 | -0.4 | 1.8 | nt
C/C(=N\NC(=O)c1c(Cl)cnn1C)c1cccnc1 | nt | -3.8 | nt | nt | 1.0 | nt | nt
O=C(Cc1cc(=O)oc2cc(O)ccc12)NCC1CCC(C(=O)O)CC1 (stereo not drawn) | 107.8* | 31.9* | -3.5 | -16.4 | 1.7 | 62.5* | 9.83*
N#Cc1c(-c2ccccc2)cc(-c2ccccc2)[nH]c1=O | nt | 2.0 | nt | nt | 1.0 | nt | nt
CC(C)SCC(=O)Nc1ncc2c(n1)-c1ccccc1CC2 | 6.6 | 18.4* | 1.7 | 48.8 | -4.3 | 17.6 | 3.48*
O=C(O)c1ccc2c(c1)C(=O)/C(=C\c1ccco1)C2=O | 31.5 | -5.5 | 2.8 | 11.5 | ? | 24.4 | nt
CS(=O)(=O)Nc1cccc(-c2cnc3ccccc3n2)c1 | nt | 1.6 | nt | nt | -3.0 | nt | nt
Cc1ccc(N(CC(=O)NC2CCCC2)C(=O)CCC(=O)Nc2nc(C)cs2)cc1 | nt | ? | nt | nt | -0.8 | nt | nt
Cc1cccc(Cl)c1OCCCn1ccnc1 | nt | -2.2 | nt | nt | 0.3 | nt | nt
O=C(OCc1ccccc1)N1CCc2ccccc21 | nt | -0.9 | nt | nt | -1.4 | nt | nt
Cc1ccc(S(=O)(=O)NCC(=O)N/N=C/c2ccccc2O)cc1 | 1.6 | ? | 2.9 | -30.8 | -1.1 | 4.9 | nt
CCOC(=O)c1ccc2[nH]cc(C(C)=O)c(=O)c2c1 | 2.7 | 20.8* | -4.7 | -12.3 | 5.4 | 3.1 | 14*
Oc1nc(Nc2ccc(F)cc2)sc1/C=C1\C=Nc2ccccc21 | -5.3 | 19.3* | nt | -1.0 | 10.2 | -3.3 | >50
Cc1[nH]c(=O)c(C#N)c2c1COC(C)(C)C2 | 0.2 | 2.5 | 4.5 | -20.6 | 2.8 | 0.2 | nt
COc1ccc(C(=O)O)cc1S(=O)(=O)N(C)C | 0.3 | 26.2* | -3.1 | -7.7 | 1.4 | -1.2 | >50
O=C(CNC(=O)c1ccccc1)NCCc1ccc(O)c(O)c1 | nt | 7.1 | nt | nt | -11.0 | nt | nt
Cn1c2ccccc2c(=O)c2ccc(F)cc21 | nt | 35.1* | nt | nt | -1.9 | nt | 14.9*
COc1ccc(C(CC(=O)Nc2ccccn2)N2Cc3ccccc3C2=O)cc1OC (stereo not drawn) | nt | -3.2 | nt | nt | -1.5 | nt | nt
COc1ccc(OC)c(C2CC(=O)C(C)C(c3cc(OC)ccc3OC)N2)c1 (stereo not drawn) | 1.5 | 10.7 | -10.9 | -9.6 | 0.6 | -1.2 | nt
NS(=O)(=O)c1cccc(NC(=O)CCSc2ccc(Cl)cc2)c1 | 9.3 | 18.5* | -3.9 | -18.4 | 1.0 | -21.7 | >50
O=C(CN1CCN(C/C=C/c2ccccc2)CC1)NC(=O)NC1CCCCC1 | -2.6 | 28.7* | 4.5 | -24.4 | -2.0 | -0.1 | >50
CCCCCN(C(=O)CN(C)Cc1ccc(OC)cc1OC)c1c(N)n(CCCC)c(=O)[nH]c1=O | 2.3 | 19.6* | -4.6 | -19.3 | 1.4 | 3.9 | >50
CCN(CC)S(=O)(=O)c1ccc(/C=C/C(=O)Nc2ccc(F)cc2F)cc1 | 0.0 | 20.8* | 2.4 | 5.1 | -2.7 | 0.5 | >50
COc1cc([N+](=O)[O-])ccc1NC(=O)C[n+]1cccc(C)c1 | 2.5 | -2.2 | -3.1 | 7.9 | -2.6 | 4.6 | nt
COc1cccc(C(=O)/C=C/Nc2cc(C)ccc2O)c1 | -5.9 | 30.0* | -15.6 | -13.0 | -1.9 | -31.6 | >50
SMILES | Runt-CBFb FRET | RanGTP-Impb inh | PKD1 kinase inh | EBV gp42 inh | MEX-5 binding | Runt-SMMHC FRET | YIC counter
CNc1cc(F)nc(F)n1 | 14.0 | 26.9* | 0.3 | -3.6 | -3.0 | 36.1 | 21.6*
Cc1csc2ncnc(NC3CCN(Cc4ccccc4)CC3)c12 | 0.9 | 19.3* | nt | -9.5 | -0.6 | -5.8 | >50
Cc1ccc(OCC(=O)OCc2nc3scc(-c4ccccc4)c3c(=O)[nH]2)cc1C | nt | -1.9 | nt | nt | 1.6 | nt | nt
N=c1c(S(=O)(=O)c2ccc(Cl)cc2)cc2c(=O)n3ccccc3nc2n1Cc1cccnc1 | nt | 32.9* | nt | nt | ? | nt | ?
OCCNc1c2ccccc2nc2c(F)c(F)c(F)c(F)c12 | 47.3 | 20.0* | -5.5 | 28.8 | -4.0 | nt | 6.49*
O=c1c(/C=N\NS(=O)(=O)c2ccccc2)coc2ccc(Cl)cc12 | nt | -0.3 | nt | nt | -1.5 | nt | nt
C[C@H]1CN([C@@H](C)CO)C(=O)c2cccc(NC(=O)c3ccc(-c4nccs4)cc3)c2O[C@H]1CN(C)C(=O)Nc1ccccc1 | nt | nt | nt | nt | nt | nt | >50
CCc1cc(=O)oc2c(CN3CCN(C)CC3)c(O)c(Cl)cc12 | 99.5* | 31.9* | 3.7 | -0.5 | -2.3 | 90.6* | 33.1*
Cc1ccc(CNC(=O)c2cccnc2)cc1 | nt | 20.9* | nt | nt | -0.5 | nt | >50
CS(=O)(=O)N(CC(=O)NCCSCc1ccco1)c1ccc(Cl)cc1 | 3.1 | 16.4* | -7.5 | 1.1 | 2.6 | -0.9 | >50
CC(C)Cc1nn2c(N)c(/C=C3\C=Nc4ccccc43)c(=O)nc2s1 | -85.0 | 24.6* | -3.5 | -11.8 | -46.0* | -53.5 | >50
CCc1ccc(-c2nc(CSCC(=O)N3CCN(c4ccccn4)CC3)c(C)o2)cc1 | -3.1 | 18.5* | 2.6 | -18.5 | -4.5 | -2.4 | >50
CCCc1n(CC(O)COCc2ccccc2)c2ccccc2[n+]1C (stereo not drawn) | -8.4 | 35.1* | -5.5 | -43.6 | 1.1 | 12.8 | >50
CC(C)(C)c1ccc(CN2C(=O)CSC2=O)cc1 | -0.8 | ? | -2.0 | 1.4 | 1.4 | -1.2 | nt
CC1=Nc2ccccc2/C1=C\c1sc(Nc2ccc(C)cc2)nc1O | -13.5 | 21.4* | -4.2 | -23.9 | 0.7 | -9.2 | >50
N#Cc1c(-c2ccc3c(c2)OCO3)ccn2nc(-c3cccc(C(F)(F)F)c3)nc12 | -6.3 | 20.3* | -6.1 | -17.7 | -0.3 | 30.3 | 21.9*
O=C(Cc1ccccc1C(=O)O)Nc1cccc2ccccc12 | nt | 21.1* | nt | nt | -3.2 | nt | >50
CCCOc1ccc(NC(=O)CC2C(=O)N(c3ccc(OCC)cc3)C(=S)N2C2CC2)cc1 (stereo not drawn) | nt | 0.8 | nt | nt | 0.4 | nt | nt
COc1ccc(NS(=O)(=O)c2cccc(C(=O)NNC(=O)c3cncc(Br)c3)c2)cc1 | nt | 0.9 | nt | nt | 0.2 | nt | nt
CC(=O)c1sc2nc(C)c3c(c2c1N)CCCC3 | 43.8 | 31.5* | nt | -4.2 | -4.4 | 89.8* | 14.4*
CCN(CC)c1ccc(C=C2C(=O)OC3(CCCC3)OC2=O)cc1 | 2.3 | 0.8 | -11.8 | -205.8 | 25.5 | -13.1 | nt
O=C(O)C1C2CCC(C2)C1C(=O)NCCc1ccc(F)cc1 (stereo not drawn) | nt | 21.0* | nt | nt | -3.1 | nt | >50
